The source of these data is ChEMBL document CHEMBL1141475 (Bioorg Med Chem Lett, 2008).

SMILES strings stand for the structures. pEC50, pIC50: −log10 of the molar value. Peptide text beside a SMILES is read from it. A value given as a limit tells only on which side of the number the result lay.

In assay [1] the test system is Mus musculus. As to the kind of experiment: Antinociceptive activity in mouse assessed as paw licking latency at 10 ug, icv by hot plate test. It counts as functional. In outline:
(§1)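 Mice, single intracerebroventricular peptide injection; hot plate latencies recorded for rearing, paw licking and jumping. Control latencies (t0) taken after saline, test latencies (t1) after peptide. Expressed as %MPE = (t1 − t0)/(t2 − t0) × 100, with a cutoff time (t2) of 240 s.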
A general note: In hot-plate and tail-flick tests a longer latency is read as antinociception.

The test system of assay [2] is Mus musculus. As to the kind of experiment: Antinociceptive activity in mouse assessed as rearing latency at 10 ug, icv in presence of endomorphin-2 by hot plate test. The format is functional. An outline of the steps: (§2)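 Mouse hot plate test with intracerebroventricular co-injection of endomorphin-2 (3 ug/animal) plus antagonist: naloxone at 5 ug/animal, or analog at 10 ug/animal. Rearing, paw-licking and jumping latencies were measured against saline controls and converted to %MPE = (t1 − t0)/(t2 − t0) × 100, with a 240 s cutoff.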

For assay [3], the system named is Mus musculus. Briefly: Antinociceptive activity in mouse assessed as rearing latency at 10 ug, icv by hot plate test. It counts as functional. An outline of the steps:
as §1

Assay [4] addresses T1, Mu-type opioid receptor (Rattus norvegicus, UniProt P33535). Briefly: Displacement of [3H]DAMGO from mu opioid receptor in rat brain membranes. It counts as cell membranes.
The subject of assay [5] is Mus musculus. Briefly: Antinociceptive activity in mouse assessed as paw licking latency at 10 ug, icv in presence of endomorphin-2 by hot plate test. It counts as functional. An outline of the steps:
as §2

For assay [6], the system named is Mus musculus. As to the kind of experiment: Antinociceptive activity in mouse assessed as jumping latency at 10 ug, icv in presence of endomorphin-2 by hot plate test. It counts as functional. An outline of the steps: as §2
Assay [7] can be described thus: Selectivity for mu opioid receptor over delta opioid receptor in rat brain membranes. The format is cell membranes.
The subject of assay [8] is Mus musculus. Briefly: Antinociceptive activity in mouse assessed as rearing latency at 5 ug, icv in presence of endomorphin-2 by hot plate test. It counts as functional. An outline of the steps: as §2
The test system of assay [9] is Mus musculus. As to the kind of experiment: Antinociceptive activity in mouse assessed as paw licking latency at 5 ug, icv in presence of endomorphin-2 by hot plate test. The format is functional. An outline of the steps:
as §2

For assay [10], the system named is Mus musculus. As to the kind of experiment: Antinociceptive activity in mouse assessed as jumping latency at 5 ug, icv in presence of endomorphin-2 by hot plate test. The format is functional. An outline of the steps: as §2
The target in assay [11] is Delta-type opioid receptor (Rattus norvegicus, UniProt P33533). Briefly: Displacement of [3H]naltrindole from delta opioid receptor in rat brain membranes. The format is cell membranes. (In general: In a radioligand displacement assay an active substance lowers the binding of a labelled ligand.)
The target in assay [12] is Delta-type opioid receptor (Homo sapiens, UniProt P41143). As to the kind of experiment: Antagonist activity at delta opioid receptor expressed in CHO cells assessed as release of intracellular calcium ions by aequorin luminescence-based calcium assay. The format is functional, cell-based. On the technique in general: A change in cytosolic calcium serves as a functional read-out for many receptors and channels.

In assay [13] the test system is Mus musculus. Briefly: Antinociceptive activity in mouse assessed as jumping latency at 10 ug, icv by hot plate test. It counts as functional. In outline:
as §1

Assay [14] addresses T1, Mu-type opioid receptor. As to the kind of experiment: Displacement of [3H]naloxone from mu opioid receptor in rat brain membranes. The format is cell membranes.

T1 sequence (P33535 whole entry): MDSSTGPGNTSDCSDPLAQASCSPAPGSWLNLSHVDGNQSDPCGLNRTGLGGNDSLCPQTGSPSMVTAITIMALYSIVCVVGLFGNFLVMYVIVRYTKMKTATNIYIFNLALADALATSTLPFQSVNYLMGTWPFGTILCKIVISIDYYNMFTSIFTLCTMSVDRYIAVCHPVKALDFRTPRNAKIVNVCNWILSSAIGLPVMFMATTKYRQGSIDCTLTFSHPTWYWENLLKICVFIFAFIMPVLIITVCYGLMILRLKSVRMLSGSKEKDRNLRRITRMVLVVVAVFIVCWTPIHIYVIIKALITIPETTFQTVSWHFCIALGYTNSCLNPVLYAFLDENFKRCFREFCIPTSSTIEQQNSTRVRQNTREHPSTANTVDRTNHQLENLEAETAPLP
Delta-type opioid receptor (Homo sapiens, UniProt P41143), sequence (P41143 whole entry): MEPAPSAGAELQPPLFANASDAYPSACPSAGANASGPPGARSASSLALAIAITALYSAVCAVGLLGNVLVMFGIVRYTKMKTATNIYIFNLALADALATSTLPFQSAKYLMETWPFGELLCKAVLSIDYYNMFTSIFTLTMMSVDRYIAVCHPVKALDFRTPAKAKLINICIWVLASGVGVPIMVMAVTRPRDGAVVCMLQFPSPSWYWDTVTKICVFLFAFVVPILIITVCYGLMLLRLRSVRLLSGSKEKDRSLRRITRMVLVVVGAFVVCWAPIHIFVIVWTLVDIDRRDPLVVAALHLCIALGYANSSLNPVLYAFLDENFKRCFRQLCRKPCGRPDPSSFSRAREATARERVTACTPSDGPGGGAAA
Delta-type opioid receptor (Rattus norvegicus, UniProt P33533), sequence (P33533 whole entry): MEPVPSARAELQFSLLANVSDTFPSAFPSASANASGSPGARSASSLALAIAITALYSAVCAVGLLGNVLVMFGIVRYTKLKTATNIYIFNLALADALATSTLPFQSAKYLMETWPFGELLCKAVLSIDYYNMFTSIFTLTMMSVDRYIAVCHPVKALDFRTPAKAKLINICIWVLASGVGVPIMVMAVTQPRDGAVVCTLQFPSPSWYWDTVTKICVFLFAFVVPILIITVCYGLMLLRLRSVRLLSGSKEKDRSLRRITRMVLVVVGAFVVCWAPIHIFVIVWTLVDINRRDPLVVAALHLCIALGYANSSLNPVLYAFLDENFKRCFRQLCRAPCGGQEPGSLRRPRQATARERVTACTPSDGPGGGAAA

The pIC50 is −log10 of the IC50, conventionally taken in molar units. Higher therefore signals a small IC50. On to `Cc1cc(O)cc(C)c1C[C@H](N)C(=O)N1CCC[C@H]1C(=O)N[C@@H](Cc1ccccc1)C(=O)N[C@H](Cc1ccc2ccccc2c1)C(N)=O` (HELM PEPTIDE1{[Cc1cc(O)cc(C)c1C[C@H](N)C(=O)[*:2]].P.F.[O=C([C@@H](Cc1ccc2ccccc2c1)N[*:1])[*:2]].[am]}$$$$V2.0), for which the MPE is 0.09% in the assay on Mus musculus [1]; 0.13% with Mus musculus [2]; 0.18% with Mus musculus [3]; 0.26% in the assay with Mus musculus [5]; 2.26% in the assay on Mus musculus [6]. Moreover, the pIC50 was 8.82 at Mu-type opioid receptor [4] and 8.29 in [7].

`C=CCN1CC[C@]23c4c5ccc(O)c4O[C@H]2C(=O)CC[C@@]3(O)[C@H]1C5` [NALOXONE]: the MPE in the assay with Mus musculus [8] came to 0.22%; in the assay with Mus musculus [9] it was 0.34%; in the assay on Mus musculus [10], 2.19%.

What is called pEC50 is −log10 of the EC50, conventionally taken in molar units. For the compound `Cc1cc(O)cc(C)c1C[C@H](N)C(=O)N(C)CC(=O)N[C@@H](Cc1ccccc1)C(=O)N[C@H](Cc1ccc2ccccc2c1)C(N)=O` (HELM PEPTIDE1{[Cc1cc(O)cc(C)c1C[C@H](N)C(=O)[*:2]].[Sar].F.[O=C([C@@H](Cc1ccc2ccccc2c1)N[*:1])[*:2]].[am]}$$$$V2.0), the MPE in the assay with Mus musculus [1] came out at 0.04%; in the assay on Mus musculus [2], 3.63%; with Mus musculus [3] it was 0.09%; with Mus musculus [5], 1.89%; in the assay with Mus musculus [6], 11.5%; in the assay on Mus musculus [13], 1.42%. The pIC50 at Mu-type opioid receptor [4] is 11.00; in assay [11], below 5.00; in [7], below 5.00. Besides, in assay [12], the pEC50 is below 6.00.

For the compound `CN(CC(=O)N[C@@H](Cc1ccccc1)C(=O)N[C@H](Cc1ccc2ccccc2c1)C(N)=O)C(=O)[C@@H](N)Cc1ccc(O)cc1`, the pIC50 on Mu-type opioid receptor [4] is 5.81; in [11] it was below 5.00; in [7] it was below 8.19. For the same compound, in assay [12], the pEC50 was below 6.00.

In the case of `NC(=O)[C@@H](Cc1ccc2ccccc2c1)NC(=O)[C@H](Cc1ccccc1)NC(=O)[C@@H]1CCCN1C(=O)[C@@H](N)Cc1ccc(O)cc1` (HELM PEPTIDE1{Y.P.F.[O=C([C@@H](Cc1ccc2ccccc2c1)N[*:1])[*:2]].[am]}$$$$V2.0), the MPE is on record as 5.26% in the assay with Mus musculus [2], 2.94% in the assay on Mus musculus [5] and 17.9% in the assay on Mus musculus [6]. At Mu-type opioid receptor [14], the pIC50 was 7.71.
